Format in all cases: functional
For assay [1], the system named is Staphylococcus aureus. In words: Antibacterial activity against Staphylococcus aureus MTCC 96 assessed as bacterial growth inhibition by microdilution method. A digest of the protocol: (§1)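 Broth microdilution against Gram-positive and Gram-negative strains. The endpoint is the minimal inhibitory concentration, in µg/ml.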
The subject of assay [2] is Bacillus subtilis. In words: Antibacterial activity against Bacillus subtilis MTCC 441 assessed as bacterial growth inhibition by microdilution method. A digest of the protocol: as §1
Assay [3] relates to Pseudomonas aeruginosa. Description: Antibacterial activity against Pseudomonas aeruginosa MTCC 424 assessed as bacterial growth inhibition by microdilution method. A digest of the protocol:
as §1

Assay [4] relates to Escherichia coli. Description: Antibacterial activity against Escherichia coli MTCC 443 assessed as bacterial growth inhibition by microdilution method. A digest of the protocol:
as §1
(In general: In broth dilution the organism is exposed to a series of concentrations in liquid medium.)

In assay [5] the test system is Aspergillus niger. In words: Antifungal activity against Aspergillus niger MTCC 404 assessed as zone of inhibition at 16.8 uM incubated for 2 days by cross streak plate method. The conditions noted are these: MTCC 404, 48 h, time 2 day, read-out: IZ. The gist of the method:
(§2)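 Fungal strain (A. niger MTCC 404 or S. cerevisiae MTCC 1344) was incubated with the compound for 2 days at 37 °C. Growth inhibition was then assessed by the cross streak plate method.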

Assay [6] has as its system Aspergillus niger. In words: Antifungal activity against Aspergillus niger MTCC 404 assessed as zone of inhibition at 25.2 uM incubated for 2 days by cross streak plate method. The settings on record: MTCC 404, 48 h, time 2 day, read-out: IZ. The gist of the method: as §2
The test system of assay [7] is Aspergillus niger. Description: Antifungal activity against Aspergillus niger MTCC 404 assessed as zone of inhibition at 33.7 uM incubated for 2 days by cross streak plate method. The conditions noted are these: MTCC 404, 48 h, time 2 day, read-out: IZ. A digest of the protocol:
as §2

For assay [8], the system named is Saccharomyces cerevisiae. Description: Antifungal activity against Saccharomyces cerevisiae MTCC 1344 assessed as zone of inhibition at 16.8 uM incubated for 2 days by cross streak plate method. The settings on record: MTCC 1344, 48 h, time 2 day, read-out: IZ. The gist of the method: as §2
Assay [9] has as its system Saccharomyces cerevisiae. Description: Antifungal activity against Saccharomyces cerevisiae MTCC 1344 assessed as zone of inhibition at 25.2 uM incubated for 2 days by cross streak plate method. The conditions noted are these: MTCC 1344, 48 h, time 2 day, read-out: IZ. The gist of the method:
as §2

Assay [10] concerns Saccharomyces cerevisiae. Description: Antifungal activity against Saccharomyces cerevisiae MTCC 1344 assessed as zone of inhibition at 33.7 uM incubated for 2 days by cross streak plate method. The settings on record: MTCC 1344, 48 h, time 2 day, read-out: IZ. A digest of the protocol:
(§3)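 S. cerevisiae MTCC 1344 cultures were incubated for 2 days at 37 °C and then tested by the cross streak plate method.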

Assay [11] can be described thus: Antioxidant activity assessed as DPPH radical scavenging activity. Background: DPPH is a stable violet radical that fades when it is reduced.
Assay [12] has as its system Aspergillus niger. Description: Antifungal activity against Aspergillus niger MTCC 404 assessed as zone of inhibition at 15.9 uM incubated for 2 days by cross streak plate method. The settings on record: MTCC 404, 48 h, time 2 day, read-out: IZ. The gist of the method: as §2
The subject of assay [13] is Aspergillus niger. In words: Antifungal activity against Aspergillus niger MTCC 404 assessed as zone of inhibition at 23.9 uM incubated for 2 days by cross streak plate method. The settings on record: MTCC 404, 48 h, time 2 day, read-out: IZ. A digest of the protocol: as §2
In assay [14] the test system is Aspergillus niger. In words: Antifungal activity against Aspergillus niger MTCC 404 assessed as zone of inhibition at 31.8 uM incubated for 2 days by cross streak plate method. The settings on record: MTCC 404, 48 h, time 2 day, read-out: IZ. A digest of the protocol:
as §2

In assay [15] the test system is Saccharomyces cerevisiae. In words: Antifungal activity against Saccharomyces cerevisiae MTCC 1344 assessed as zone of inhibition at 15.9 uM incubated for 2 days by cross streak plate method. The settings on record: MTCC 1344, 48 h, time 2 day, read-out: IZ. The gist of the method:
as §2

Assay [16] has as its system Saccharomyces cerevisiae. Description: Antifungal activity against Saccharomyces cerevisiae MTCC 1344 assessed as zone of inhibition at 23.9 uM incubated for 2 days by cross streak plate method. The conditions noted are these: MTCC 1344, 48 h, time 2 day, read-out: IZ. A digest of the protocol: as §2
The subject of assay [17] is Saccharomyces cerevisiae. Description: Antifungal activity against Saccharomyces cerevisiae MTCC 1344 assessed as zone of inhibition at 31.8 uM incubated for 2 days by cross streak plate method. The conditions noted are these: MTCC 1344, 48 h, time 2 day, read-out: IZ. A digest of the protocol:
as §2

In assay [18] the test system is Aspergillus niger. In words: Antifungal activity against Aspergillus niger MTCC 404 assessed as zone of inhibition at 17.2 uM incubated for 2 days by cross streak plate method. The conditions noted are these: MTCC 404, 48 h, time 2 day, read-out: IZ. The gist of the method:
as §2

Assay [19] deals with Aspergillus niger. In words: Antifungal activity against Aspergillus niger MTCC 404 assessed as zone of inhibition at 25.9 uM incubated for 2 days by cross streak plate method. The settings on record: MTCC 404, 48 h, time 2 day, read-out: IZ. A digest of the protocol:
as §2

Assay [20] concerns Aspergillus niger. Description: Antifungal activity against Aspergillus niger MTCC 404 assessed as zone of inhibition at 34.5 uM incubated for 2 days by cross streak plate method. The conditions noted are these: MTCC 404, 48 h, time 2 day, read-out: IZ. A digest of the protocol: as §2
The subject of assay [21] is Saccharomyces cerevisiae. In words: Antifungal activity against Saccharomyces cerevisiae MTCC 1344 assessed as zone of inhibition at 17.2 uM incubated for 2 days by cross streak plate method. The conditions noted are these: MTCC 1344, 48 h, time 2 day, read-out: IZ. A digest of the protocol:
as §2

Assay [22] has as its system Saccharomyces cerevisiae. Description: Antifungal activity against Saccharomyces cerevisiae MTCC 1344 assessed as zone of inhibition at 25.9 uM incubated for 2 days by cross streak plate method. The settings on record: MTCC 1344, 48 h, time 2 day, read-out: IZ. The gist of the method:
as §2

Assay [23] deals with Saccharomyces cerevisiae. In words: Antifungal activity against Saccharomyces cerevisiae MTCC 1344 assessed as zone of inhibition at 34.5 uM incubated for 2 days by cross streak plate method. The conditions noted are these: MTCC 1344, 48 h, time 2 day, read-out: IZ. The gist of the method: as §3
For assay [24], the system named is Aspergillus niger. Description: Antifungal activity against Aspergillus niger MTCC 404 assessed as zone of inhibition at 18.3 uM incubated for 2 days by cross streak plate method. The settings on record: MTCC 404, 48 h, time 2 day, read-out: IZ. The gist of the method: as §2
Assay [25] deals with Aspergillus niger. Description: Antifungal activity against Aspergillus niger MTCC 404 assessed as zone of inhibition at 27.5 uM incubated for 2 days by cross streak plate method. The conditions noted are these: MTCC 404, 48 h, time 2 day, read-out: IZ. The gist of the method: as §2
In assay [26] the test system is Aspergillus niger. Description: Antifungal activity against Aspergillus niger MTCC 404 assessed as zone of inhibition at 36.6 uM incubated for 2 days by cross streak plate method. The conditions noted are these: MTCC 404, 48 h, time 2 day, read-out: IZ. A digest of the protocol:
as §2

Assay [27] deals with Saccharomyces cerevisiae. In words: Antifungal activity against Saccharomyces cerevisiae MTCC 1344 assessed as zone of inhibition at 18.3 uM incubated for 2 days by cross streak plate method. The conditions noted are these: MTCC 1344, 48 h, time 2 day, read-out: IZ. A digest of the protocol:
as §2

In assay [28] the test system is Saccharomyces cerevisiae. Description: Antifungal activity against Saccharomyces cerevisiae MTCC 1344 assessed as zone of inhibition at 27.5 uM incubated for 2 days by cross streak plate method. The settings on record: MTCC 1344, 48 h, time 2 day, read-out: IZ. A digest of the protocol: as §2
Assay [29] has as its system Saccharomyces cerevisiae. Description: Antifungal activity against Saccharomyces cerevisiae MTCC 1344 assessed as zone of inhibition at 36.6 uM incubated for 2 days by cross streak plate method. The settings on record: MTCC 1344, 48 h, time 2 day, read-out: IZ. A digest of the protocol: as §3

The results in this text go back to ChEMBL document CHEMBL4814044, “Design and synthesis, biological evaluation of bis-(1,2,3- and 1,2,4)-triazole derivatives as potential antimicrobial and antifungal agents” (2021).

Calls of active or inactive are those of the source. The calls are words filed in the database; no cut-off is given here.

For `O=C(CSc1nnc(-c2ccccc2OCc2cn(-c3ccccc3)nn2)n1Cc1ccccc1)c1ccccc1`, the MIC (commonly the lowest concentration found to suppress growth) in assay [1] was determined as 7.9 µg/mL; in assay [2], 5 µg/mL; in assay [3], 7.5 µg/mL; in [4], 10 µg/mL. Also, the zone of inhibition at 16.8 µM in assay [5] and in assay [8] was 2 mm throughout. The zone of inhibition at 25.2 µM in [6] and in [9] was 3 mm each time. Also, the zone of inhibition at 33.7 µM in [7] and in assay [10] was 3 mm throughout. Moreover, the result in [11] was inactive.
Turning to `CC1(C)S[C@@H]2[C@H](NC(=O)[C@H](N)c3ccccc3)C(=O)N2[C@H]1C(=O)O` [AMPICILLIN], the MIC in [1] amounted to 10 µg/mL; in assay [2], 10 µg/mL; in assay [3] it was 10 µg/mL; in [4], 3.9 µg/mL.
For `O=C(CSc1nnc(-c2ccccc2OCc2cn(-c3ccccc3)nn2)n1Cc1ccccc1)c1cccc(Cl)c1`, the MIC is 8 µg/mL in assay [1], 4.1 µg/mL in assay [2], 7.5 µg/mL in [3] and above 40.8 µg/mL in [4]. Besides, the zone of inhibition at 15.9 µM came to 2 mm in [12] and 1.5 mm in [15]. Also, the zone of inhibition at 23.9 µM in [13] and in [16] was 2 mm throughout. Also, the zone of inhibition at 31.8 µM in assay [14] and in assay [17] was 3 mm in each case. In [11], the outcome was inactive.
As for `O=C(CSc1nnc(-c2ccccc2OCc2cn(-c3ccccc3)nn2)n1-c1ccccc1)c1ccc(Cl)cc1`, the MIC was 8.4 µg/mL in assay [1], 4 µg/mL in assay [2], 7.9 µg/mL in assay [3] and above 45.4 µg/mL in [4]. The values for the zone of inhibition at 17.2 µM in [18] and in assay [21] were 2.1 mm and 2 mm, respectively. In addition, the zone of inhibition at 25.9 µM in [19] and in assay [22] was 3 mm throughout. Besides, the zone of inhibition at 34.5 µM in assay [20] and in assay [23] was 3 mm each time. The outcome in [11] was inactive.
Turning to `O=C(Sc1nnc(-c2ccccc2OCc2cn(-c3ccccc3)nn2)n1Cc1ccccc1)c1ccccc1`, the MIC in assay [1] was determined as 8.9 µg/mL; in assay [2] it was 4 µg/mL; in assay [3], 8.7 µg/mL; in assay [4], 10 µg/mL. For the same compound, the figures for the zone of inhibition at 18.3 µM in [24] and in [27] were 5.5 mm and 6 mm, respectively. Moreover, the zone of inhibition at 27.5 µM in assay [25] and in [28] was 6.8 mm throughout. Also, the figures for the zone of inhibition at 36.6 µM in assay [26] and in [29] were 7 mm and 6.7 mm, respectively. For the same compound, in assay [11], the outcome was inactive.
